Source: ChEMBL document CHEMBL1287652, “QSAR modeling, synthesis and bioassay of diverse leukemia RPMI-8226 cell line active agents” (2010)

Columns and labels:
Assay type in all cases: functional
[1] = tested on: MOLT-4; assay: Antitumor activity against human MOLT4 cells at 10 uM after 48 hrs by sulforhodamine B assay relative to control; details: MOLT-4, 48 h, values are per cent of control
Procedure, shortened: (§1)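 NCI panel lines were grown in RPMI-1640 with 5% FBS and 2 mM L-glutamine and seeded at 5000–40,000 cells/well according to doubling time. After 24 h at 37 °C, 5% CO2, one dose from a DMSO stock was added for 48 h. Cells were TCA-fixed (10% final adherent, 16% suspension), SRB-stained and read at 515 nm. Percent growth is relative to untreated control.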

[2] = tested on: A549; assay: Antitumor activity against human A549 cells at 10 uM after 48 hrs by sulforhodamine B assay relative to control; details: A549, 48 h, values are per cent of control
Procedure, shortened: (§2)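 Single-dose screen in a 55-line panel. Cells in RPMI-1640 with 5% FBS and 2 mM glutamine were preincubated for 24 h, then exposed to compound (DMSO stock diluted in medium) for 48 h at 37 °C with 5% CO2. Cells were fixed with cold TCA, stained with 0.4% SRB in 1% acetic acid, and dye was solubilized in 10 mM Tris base and read at 515 nm. Growth is given as percent of untreated control.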

[3] = tested on: EKVX; assay: Antitumor activity against human EKVX cells at 10 uM after 48 hrs by sulforhodamine B assay relative to control; details: values are per cent of control; procedure, shortened: as §2
[4] = tested on: HOP-62; assay: Antitumor activity against human HOP62 cells at 10 uM after 48 hrs by sulforhodamine B assay relative to control; details: HOP-62, 48 h, values are per cent of control; procedure, shortened: as §2
[5] = tested on: NCI-H226; assay: Antitumor activity against human NCI-H226 cells at 10 uM after 48 hrs by sulforhodamine B assay relative to control; details: NCI-H226, 48 h, values are per cent of control; procedure, shortened: as §1
[6] = tested on: NCI-H23; assay: Antitumor activity against human NCI-H23 cells at 10 uM after 48 hrs by sulforhodamine B assay relative to control; details: NCI-H23, 48 h, values are per cent of control; procedure, shortened: as §1
[7] = tested on: COLO 205; assay: Antitumor activity against human COLO205 cells at 10 uM after 48 hrs by sulforhodamine B assay relative to control; details: COLO 205, 48 h, values are per cent of control; procedure, shortened: as §2
[8] = tested on: HT-29; assay: Antitumor activity against human HT-29 cells at 10 uM after 48 hrs by sulforhodamine B assay relative to control; details: HT-29, 48 h, values are per cent of control; procedure, shortened: as §2
[9] = tested on: SW-620; assay: Antitumor activity against human SW620 cells at 10 uM after 48 hrs by sulforhodamine B assay relative to control; details: SW-620, 48 h, values are per cent of control
Procedure, shortened: (§3)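 NCI panel line grown in RPMI-1640 with 5% FBS and 2 mM L-glutamine, plated at 5000–40,000 cells/well, 24 h preincubation. Single final 10 µM from DMSO stock, 48 h at 37 °C, 5% CO2. TCA fixation (10% adherent, 16% suspension), SRB stain, absorbance 515 nm. Percent growth relative to untreated control.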

[10] = tested on: SF-268; assay: Antitumor activity against human SF268 cells at 10 uM after 48 hrs by sulforhodamine B assay relative to control; details: SF-268, 48 h, values are per cent of control; procedure, shortened: as §1
[11] = tested on: SF-295; assay: Antitumor activity against human SF295 cells at 10 uM after 48 hrs by sulforhodamine B assay relative to control; details: SF-295, 48 h, values are per cent of control; procedure, shortened: as §1
[12] = tested on: SNB-75; assay: Antitumor activity against human SNB75 cells at 10 uM after 48 hrs by sulforhodamine B assay relative to control; details: SNB-75, 48 h, values are per cent of control; procedure, shortened: as §1
[13] = tested on: U-251; assay: Antitumor activity against human U251 cells at 10 uM after 48 hrs by sulforhodamine B assay relative to control; details: U-251, 48 h, values are per cent of control; procedure, shortened: as §3
[14] = tested on: LOX IMVI; assay: Antitumor activity against human LOXIMVI cells at 10 uM after 48 hrs by sulforhodamine B assay relative to control; details: values are per cent of control; procedure, shortened: as §2
[15] = tested on: Malme-3M; assay: Antitumor activity against human MALME-3M cells at 10 uM after 48 hrs by sulforhodamine B assay relative to control; details: values are per cent of control; procedure, shortened: as §2
[16] = tested on: M14; assay: Antitumor activity against human M14 cells at 10 uM after 48 hrs by sulforhodamine B assay relative to control; details: M14, 48 h, values are per cent of control; procedure, shortened: as §2
[17] = tested on: SK-MEL-28; assay: Antitumor activity against human SK-MEL-28 cells at 10 uM after 48 hrs by sulforhodamine B assay relative to control; details: SK-MEL-28, 48 h, values are per cent of control; procedure, shortened: as §1
[18] = tested on: SK-MEL-5; assay: Antitumor activity against human SK-MEL-5 cells at 10 uM after 48 hrs by sulforhodamine B assay relative to control; details: SK-MEL-5, 48 h, values are per cent of control; procedure, shortened: as §1
[19] = tested on: IGROV-1; assay: Antitumor activity against human IGROV1 cells at 10 uM after 48 hrs by sulforhodamine B assay relative to control; details: IGROV-1, 48 h, values are per cent of control; procedure, shortened: as §2
[20] = tested on: 786-0; assay: Antitumor activity against human 786-0 cells at 10 uM after 48 hrs by sulforhodamine B assay relative to control; details: 786-0, 48 h, values are per cent of control; procedure, shortened: as §2
[21] = tested on: A498; assay: Antitumor activity against human A498 cells at 10 uM after 48 hrs by sulforhodamine B assay relative to control; details: A498, 48 h, values are per cent of control; procedure, shortened: as §2
[22] = tested on: ACHN; assay: Antitumor activity against human ACHN cells at 10 uM after 48 hrs by sulforhodamine B assay relative to control; details: values are per cent of control; procedure, shortened: as §2
[23] = tested on: SN12C; assay: Antitumor activity against human SN12C cells at 10 uM after 48 hrs by sulforhodamine B assay relative to control; details: values are per cent of control; procedure, shortened: as §1
[24] = tested on: UO-31; assay: Antitumor activity against human UO31 cells at 10 uM after 48 hrs by sulforhodamine B assay relative to control; details: UO-31, 48 h, values are per cent of control; procedure, shortened: as §3
[25] = tested on: PC-3; assay: Antitumor activity against human PC3 cells at 10 uM after 48 hrs by sulforhodamine B assay relative to control; details: PC-3, 48 h, values are per cent of control; procedure, shortened: as §1
[26] = tested on: DU-145; assay: Antitumor activity against human DU145 cells at 10 uM after 48 hrs by sulforhodamine B assay relative to control; details: DU-145, 48 h, values are per cent of control; procedure, shortened: as §2
[27] = tested on: MCF7; assay: Antitumor activity against human MCF7 cells at 10 uM after 48 hrs by sulforhodamine B assay relative to control; details: MCF7, 48 h, values are per cent of control; procedure, shortened: as §2
[28] = tested on: MDA-MB-231; assay: Antitumor activity against human MDA-MB-231 cells at 10 uM after 48 hrs by sulforhodamine B assay relative to control; details: MDA-MB-231, 48 h, values are per cent of control; procedure, shortened: as §2
[29] = Antitumor activity against human Hs 578T cells at 10 uM after 48 hrs by sulforhodamine B assay relative to control; details: values are per cent of control; procedure, shortened: as §2
[30] = tested on: BT-549; assay: Antitumor activity against human BT549 cells at 10 uM after 48 hrs by sulforhodamine B assay relative to control; details: BT-549, 48 h, values are per cent of control; procedure, shortened: as §2
[31] = tested on: T47D; assay: Antitumor activity against human T47D cells at 10 uM after 48 hrs by sulforhodamine B assay relative to control; details: values are per cent of control; procedure, shortened: as §3

`COc1ccc(NC(=O)Nc2ccc(OCCCOc3ccc(NC(=O)Nc4ccc(OC)cc4)cc3)cc2)cc1` showed a growth, % of control at 10 µM [1] of 95.5%, a growth, % of control at 10 µM [2] of 111% and a growth, % of control at 10 µM [3] of 86.7%. For the same molecule, the growth, % of control at 10 µM [4] was 95.7%, the growth, % of control at 10 µM [5] was 121% and the growth, % of control at 10 µM [6] was 94.5%. For the same molecule, the growth, % of control at 10 µM [7] was 124%, the growth, % of control at 10 µM [8] was 107% and the growth, % of control at 10 µM [9] was 118%. It also gave a growth, % of control at 10 µM [10] of 103%, a growth, % of control at 10 µM [11] of 71.7% and a growth, % of control at 10 µM [12] of 101%. It also gave a growth, % of control at 10 µM [13] of 89.8%, a growth, % of control at 10 µM [14] of 99.3% and a growth, % of control at 10 µM [15] of 93.3%. For the same molecule, the growth, % of control at 10 µM [16] was 95.5%, the growth, % of control at 10 µM [17] was 204% and the growth, % of control at 10 µM [18] was 99.5%. It also gave a growth, % of control at 10 µM [19] of 90.2%, a growth, % of control at 10 µM [20] of 86.9% and a growth, % of control at 10 µM [21] of 144%. It also gave a growth, % of control at 10 µM [22] greater than 100%, a growth, % of control at 10 µM [23] of 87.3% and a growth, % of control at 10 µM [24] of 71.4%. It also gave a growth, % of control at 10 µM [25] of 108%, a growth, % of control at 10 µM [26] of 107% and a growth, % of control at 10 µM [27] of 55%. It also gave a growth, % of control at 10 µM [28] of 93.3%, a growth, % of control at 10 µM [29] of 88.2% and a growth, % of control at 10 µM [30] of 88.1%. For the same molecule, the growth, % of control at 10 µM [31] was 83.6%.
